# Experimental data reported in ChEMBL document CHEMBL1128204, “Novel non-nucleoside inhibitors of human immunodeficiency virus type 1 (HIV-1) reverse transcriptase. 4. 2-Substituted dipyridodiazepinones as potent inhibitors of both wild-type and cysteine-181 HIV-1 reverse transcriptase enzymes” (J Med Chem, 1995).
# What was measured:
# [1] = target: Human immunodeficiency virus type 1 reverse transcriptase (Human immunodeficiency virus 1, UniProt Q72547, Y181C); test: Inhibitory activity against HIV-1 Y181C Reverse transcriptase (RT)
# Summary of the method: (§1)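 The enzyme was either p66/p51 heterodimer purified to near homogeneity or crude E. coli lysate containing the mutant RT. Inhibitory concentration was measured in an RT enzyme assay.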
# [2] = target: Human immunodeficiency virus type 1 reverse transcriptase (Human immunodeficiency virus 1, UniProt Q72547); test: Inhibitory concentration against HIV-1 wild type Reverse transcriptase (RT)
# [3] = target: Human immunodeficiency virus type 1 reverse transcriptase (Human immunodeficiency virus 1, UniProt Q72547, K103N); test: Inhibitory concentration against mutant reverse transcriptase of K103N was determined which is in turn resistant to pyridinones; summary of the method: as §1
# [4] = target: Human immunodeficiency virus type 1 reverse transcriptase (Human immunodeficiency virus 1, UniProt Q72547, P236L); test: Inhibitory concentration against mutant reverse transcriptase of P236L was determined which is in turn resistant to BHAP; summary of the method: as §1
# [5] = target: Human immunodeficiency virus type 1 reverse transcriptase (Human immunodeficiency virus 1, UniProt Q72547, L100I); test: Inhibitory concentration against mutant reverse transcriptase of L100I was determined which is in turn resistant TIBO; summary of the method: as §1
# [6] = target: Human immunodeficiency virus type 1 reverse transcriptase (Human immunodeficiency virus 1, UniProt Q72547, E138K); test: Inhibitory concentration against mutant reverse transcriptase of E138K was determined which is in turn resistant to TSAO; summary of the method: as §1
# C8166 = test: Inhibitory concentration against cell culture of Human T-cell line c8166 infected with HIV-1 IIIB strain was determined; assay type: functional, cell-based
Structure (SMILES),IC50 [1],IC50 [2],further results
CCN1c2ncccc2C(=O)N(C)c2ccc(-c3ccco3)nc21,160 nM,110 nM,
CCN1c2ncccc2C(=O)Nc2c(C)cc(N3CCC(O)C3)nc21 (stereo unspecified),> 1000 nM,40 nM,
CCN1c2ncccc2C(=O)N(C)c2ccc(-c3ccc(O)cc3)nc21,270 nM,70 nM,IC50 [3]: 10 nM; IC50 [4]: 1 nM; IC50 [5]: 500 nM; IC50 [6]: 60 nM; IC50 (C8166): 300 nM
CCN1c2ncccc2C(=O)Nc2c(C)cc(C(C)C)nc21,> 1000 nM,1000 nM,
CCN1c2ncccc2C(=O)N(C)c2ccc(-c3ccc(N)cc3)nc21,120 nM,40 nM,IC50 [3]: 260 nM; IC50 [4]: 260 nM; IC50 [5]: 570 nM; IC50 [6]: 60 nM; IC50 (C8166): 550 nM
CCN1c2ncccc2C(=O)Nc2c(C)cc(C)nc21,> 1000 nM,20 nM,
CCN1c2ncccc2C(=O)Nc2c(C)cc(Cl)nc21,800 nM,10 nM,
CCN1c2ncccc2C(=O)N(C)c2ccc(/C=C/C(N)=O)nc21,2400 nM,250 nM,
CCN1c2ncccc2C(=O)N(C)c2ccc(-c3ccc(OC)cc3)nc21,3200 nM,1400 nM,
CCN1c2ncccc2C(=O)Nc2c(C)cc(SC)nc21,> 1000 nM,20 nM,
CCN1c2ncccc2C(=O)N(C)c2ccc(-c3cccc(OC)c3)nc21,210 nM,150 nM,
CCN1c2ncccc2C(=O)N(C)c2ccc(N3CCCCC3)nc21,> 1000 nM,300 nM,
CCN1c2ncccc2C(=O)N(C)c2ccc(-c3ccc(OC)nc3)nc21,3000 nM,1200 nM,
CCN1c2ncccc2C(=O)N(C)c2ccc(NC)nc21,710 nM,190 nM,
CCN1c2ncccc2C(=O)N(C)c2ccc(-c3cnc[nH]3)nc21,740 nM,3700 nM,
CCN1c2ncccc2C(=O)Nc2c(C)cc(N3CCSCC3)nc21,> 1000 nM,150 nM,
CCN1c2ncccc2C(=O)N(C)c2ccc(-c3cc[nH]c3)nc21,40 nM,30 nM,IC50 [3]: 50 nM; IC50 [4]: 130 nM; IC50 [5]: 410 nM; IC50 [6]: 70 nM; IC50 (C8166): 40 nM
CCN1c2ncccc2C(=O)Nc2c(C)cc(NCCCO)nc21,> 1000 nM,90 nM,
CCN1c2ncccc2C(=O)N(C)c2ccc(-c3ccc(O)nc3)nc21,> 1000 nM,1100 nM,
CCN1c2ncccc2C(=O)N(C)c2ccc(-c3ccsc3)nc21,300 nM,100 nM,
Cc1cc(Cl)nc2c1NC(=O)c1cccnc1N2C1CC1,780 nM,20 nM,
CCN1c2ncccc2C(=O)N(C)c2ccc(-c3cccs3)nc21,420 nM,140 nM,
CCN1c2ncccc2C(=O)N(C)c2ccc(-c3cc[nH]n3)nc21,290 nM,390 nM,

Structure (SMILES),IC50 [1],IC50 [2],further results
C#Cc1ccc2c(n1)N(CC)c1ncccc1C(=O)N2C,420 nM,140 nM,
CCN1c2ncccc2C(=O)N(C)c2ccc(N(C)C)nc21,770 nM,70 nM,
COc1ccc2c(n1)N(C1CC1)c1ncccc1C(=O)N2C,1100 nM,120 nM,
CCN1c2ncccc2C(=O)N(C)c2ccc(N)nc21,> 1000 nM,> 1000 nM,
CCN1c2ncccc2C(=O)N(C)c2ccc(N3CCCC3)nc21,3800 nM,20 nM,
Cc1cc(C)c2c(n1)N(C1CC1)c1ncccc1C(=O)N2,1200 nM,70 nM,
C/C=C/Nc1ccc2c(n1)N(CC)c1ncccc1C(=O)N2C,> 1000 nM,390 nM,
CCN1c2ncccc2C(=O)N(C)c2ccc(OC)nc21,600 nM,40 nM,
CCN1c2ncccc2C(=O)N(C)c2ccc(-c3cn[nH]c3)nc21,60 nM,20 nM,IC50 [3]: 80 nM; IC50 [4]: 130 nM; IC50 [5]: 2500 nM; IC50 [6]: 50 nM; IC50 (C8166): 40 nM
CCN1c2ncccc2C(=O)N(C)c2ccc(C)nc21,1200 nM,120 nM,
CCN1c2ncccc2C(=O)N(C)c2cccnc21,2200 nM,,
Cc1ccnc2c1NC(=O)c1cccnc1N2C1CC1 [NEVIRAPINE],,,IC50 (C8166): 40 nM
CCN1c2ncccc2C(=O)N(C)c2ccc(-c3ccc[nH]3)nc21,70 nM,70 nM,
CN1C(=O)c2cccnc2N(C2CC2)c2nc(-c3cc[nH]c3)ccc21,60 nM,50 nM,
CCN1c2ncccc2C(=O)N(C)c2ccc(-n3cccc3)nc21,210 nM,90 nM,
CCN1c2ncccc2C(=O)N(C)c2ccc(-c3ncco3)nc21,820 nM,220 nM,
CCN1c2ncccc2C(=O)Nc2c(C)ccnc21,1800 nM,40 nM,
CCN1c2ncccc2C(=O)N(C)c2ccc(-n3cccn3)nc21,560 nM,310 nM,
CCN1c2ncccc2C(=O)N(C)c2ccc(/C=C/C(=O)OC)nc21,670 nM,180 nM,
CCN1c2ncccc2C(=O)Nc2c(C)cc(F)nc21,850 nM,20 nM,
CCN1c2ncccc2C(=O)N(C)c2ccc(Cl)nc21,210 nM,80 nM,IC50 [3]: 1100 nM; IC50 [4]: 20 nM; IC50 [6]: 120 nM; IC50 (C8166): 160 nM
CN1C(=O)c2cccnc2N(C2CC2)c2nc(Br)ccc21,2100 nM,30 nM,
CCN1c2ncccc2C(=O)N(C)c2ccc(-c3cccc(N)c3)nc21,560 nM,,

Structure (SMILES),IC50 [1],IC50 [2],further results
CN1C(=O)c2cccnc2N(C2CC2)c2nc(Cl)ccc21,920 nM,,
CCN1c2ncccc2C(=O)Nc2c(C)cc(NCCO)nc21,> 1000 nM,90 nM,
CCN1c2ncccc2C(=O)Nc2c(C)cc(C(C)(C)C)nc21,> 1000 nM,> 1000 nM,
CCNc1ccc2c(n1)N(CC)c1ncccc1C(=O)N2C,1300 nM,230 nM,
CCc1cc(C)c2c(n1)N(CC)c1ncccc1C(=O)N2,1700 nM,90 nM,
CCN1c2ncccc2C(=O)N(C)c2ccc(=O)[nH]c21,> 1000 nM,470 nM,
CCN1c2ncccc2C(=O)N(C)c2ccc(-c3nccs3)nc21,240 nM,100 nM,
CN1C(=O)c2cccnc2N(C2CC2)c2nc(-c3cn[nH]c3)ccc21,50 nM,60 nM,IC50 [3]: 420 nM; IC50 [4]: 340 nM; IC50 [5]: 1500 nM; IC50 [6]: 460 nM; IC50 (C8166): 120 nM
CCN1c2ncccc2C(=O)N(C)c2ccc(-c3ccoc3)nc21,110 nM,40 nM,
CN1C(=O)c2cccnc2N(C2CC2)c2nc(-c3ccncc3)ccc21,320 nM,150 nM,
CN1C(=O)c2cccnc2N(C2CC2)c2nc(-c3cccnc3)ccc21,440 nM,180 nM,
CCN1c2ncccc2C(=O)N(C)c2ccc(-c3ccc(N)nc3)nc21,260 nM,50 nM,IC50 [3]: 410 nM; IC50 [4]: 40 nM; IC50 [5]: 240 nM; IC50 [6]: 20 nM; IC50 (C8166): 240 nM
CCN1c2ncccc2C(=O)N(C)c2ccc(-c3cnco3)nc21,560 nM,110 nM,
CCN1c2ncccc2C(=O)N(C)c2ccc(-c3ccccn3)nc21,1600 nM,180 nM,
CCN1c2ncccc2C(=O)N(C)c2ccc(-c3cccc(O)c3)nc21,180 nM,100 nM,
CCN1c2ncccc2C(=O)N(C)c2ccc(N3CC=CC3)nc21,640 nM,30 nM,
CCN1c2ncccc2C(=O)N(C)c2ccc(-c3ncc[nH]3)nc21,190 nM,130 nM,
CCN1c2ncccc2C(=O)N(C)c2ccc(-c3ccccc3)nc21,1400 nM,230 nM,
CCN1c2ncccc2C(=O)N(C)c2ccc(-c3ccccc3OC)nc21,2500 nM,820 nM,
CCN1c2ncccc2C(=O)N(C)c2ccc(N3CCOCC3)nc21,> 1000 nM,400 nM,
CCN1c2ncccc2C(=O)Nc2c(C)cc(N(C)CCO)nc21,> 1000 nM,10 nM,
CCN1c2ncccc2C(=O)N(C)c2ccc(-c3cncs3)nc21,1100 nM,380 nM,
